The text below walks through data of ChEMBL document CHEMBL5385869, “Novel 4-aminoquinolines: Synthesis, inhibition of the Mycobacterium tuberculosis enoyl-acyl carrier protein reductase, antitubercular activity, SAR, and preclinical evaluation” (Eur J Med Chem, 2023).

Molecules are shown by their SMILES. Activity calls are given as the source filed them. The calls are words filed in the database; no cut-off is given here.

In test [1] the test system is Mycobacterium tuberculosis. Nature of the test: Antibacterial activity against Mycobacterium tuberculosis H37Rv ATCC 27294 infected in CF-1 mouse assessed as reversal of bacterial growth in spleen at 300 to 450 uM/kg, po administered daily for 14 days starting from 7 days post infection. The class given is functional, organism-based. The note with it: dose 300-450 µM/Kg, time 14.0 day. The gist of the method:
(§1)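 Mice treated by gavage from 7 days post-infection for 14 days, daily, at 300 or 450 μM/kg. Lungs and spleen homogenized in saline and plated for CFU. Comparisons are against vehicle and early-control groups.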

Test [2] has as its system Mycobacterium tuberculosis. Nature of the test: Bacteriostatic activity in Mycobacterium tuberculosis H37Rv ATCC 27294 infected in CF-1 mouse assessed as reduction in bacterial growth in lungs at 300 to 450 uM/kg, po administered daily for 14 days starting from 7 days post infection. It counts as functional, organism-based. The note with it: dose 300-450 µM/Kg, time 14.0 day. The gist of the method:
as §1

Take `Cc1cc(Nc2ccc(N3CCCCC3)cc2)c2cc(Br)ccc2n1`: in test [1], the outcome was inactive. Further, in test [2], the result was Active.
